Each structure is given as a SMILES string. Calls of active or inactive are those of the source. The rule behind the calls is not given here.

Series [1] is filed under the species Homo sapiens. The series is described as follows: Inhibition of acetyl-PHF6 amide self-aggregation (unknown origin) in pH 7.4 phosphate buffer at 10 uM and 25 degreeC measured every 1 min for 120 mins under shaking condition by ThT fluorescence assay relative to control. Put shortly:
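AcPHF6 dissolved in HFIP, dried overnight, 1 mM water stock used at once. Final 100 μM peptide, 20 μM ThT, 10 μM compound (≤0.1% DMSO) in 50 mM phosphate buffer pH 7.4, 25 °C. Ex 440/em 490 nm read each minute for 120 min, 10 s shaking (400 rpm) before each read. Inhibition from mean signal at 50–60 min; ≥3 wells; mean ± SD of three experiments; DMSO negative control.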

Series [2] is filed under the species Homo sapiens. The series is described as follows: Inhibition of acetyl-PHF6 amide self-aggregation (unknown origin) in pH 7.4 phosphate buffer assessed as decrease in absorbance intensity at 10 uM and 25 degreeC measured immediately after 10 sec vibration per minute for 120 mins under shaking condition by circular dichroism spectroscopy. Put shortly: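 Fresh samples of 100 μM AcPHF6 with 10 μM compound (≤0.1% DMSO) in 50 mM phosphate buffer pH 7.4. 10 s vibration per minute at 25 °C over 120 min. Spectra 260–200 nm, 1 mm quartz cell, 1 nm bandwidth, 50 nm/min scan. Solvent and compound contributions subtracted, converted to Δε per residue, Savitzky-Golay smoothed.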

The species entered for series [3] is Homo sapiens. The series is described as follows: Inhibition of acetyl-PHF6 amide self-aggregation (unknown origin) in pH 7.4 phosphate buffer assessed as absence of fibrillar material at 20 uM and 25 degreeC measured after 10 mins by phosphotungstic acid staining based TEM analysis.
The species entered for series [4] is Homo sapiens. The series is described as follows: Inhibition of acetyl-PHF6 amide self-aggregation (unknown origin) in pH 7.4 phosphate buffer assessed as appearance of dot like structure with <5 nm at 20 uM and 25 degreeC measured after 10 mins by phosphotungstic acid staining based TEM analysis.
The target in series [5] is Microtubule-associated protein tau (Homo sapiens) (UniProt P10636). The series can be described thus: Inhibition of heparin-induced recombinant full length His-tagged 2N4R tau self-aggregation (unknown origin) expressed in Escherichia coli BL21 (DE3) at 10 uM measured after 6 mins by ThT fluorescence assay. Put shortly: (§1)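 His-tagged full-length 2N4R tau from E. coli BL21(DE3) (pET-28a, 1 mM IPTG, 37 °C), BCA-quantified, stored −80 °C. 10 μM tau with 10 μM compound and 1 mM DTT in 1× PBS at 37 °C, aggregation started with 10 μM heparin (MW 6117), 10 μM ThT. Ex 440/em 490 nm, read every 4 min with 2 min shaking (600 rpm) before reading.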
Microtubule-associated protein tau (Homo sapiens), sequence (P10636 whole entry): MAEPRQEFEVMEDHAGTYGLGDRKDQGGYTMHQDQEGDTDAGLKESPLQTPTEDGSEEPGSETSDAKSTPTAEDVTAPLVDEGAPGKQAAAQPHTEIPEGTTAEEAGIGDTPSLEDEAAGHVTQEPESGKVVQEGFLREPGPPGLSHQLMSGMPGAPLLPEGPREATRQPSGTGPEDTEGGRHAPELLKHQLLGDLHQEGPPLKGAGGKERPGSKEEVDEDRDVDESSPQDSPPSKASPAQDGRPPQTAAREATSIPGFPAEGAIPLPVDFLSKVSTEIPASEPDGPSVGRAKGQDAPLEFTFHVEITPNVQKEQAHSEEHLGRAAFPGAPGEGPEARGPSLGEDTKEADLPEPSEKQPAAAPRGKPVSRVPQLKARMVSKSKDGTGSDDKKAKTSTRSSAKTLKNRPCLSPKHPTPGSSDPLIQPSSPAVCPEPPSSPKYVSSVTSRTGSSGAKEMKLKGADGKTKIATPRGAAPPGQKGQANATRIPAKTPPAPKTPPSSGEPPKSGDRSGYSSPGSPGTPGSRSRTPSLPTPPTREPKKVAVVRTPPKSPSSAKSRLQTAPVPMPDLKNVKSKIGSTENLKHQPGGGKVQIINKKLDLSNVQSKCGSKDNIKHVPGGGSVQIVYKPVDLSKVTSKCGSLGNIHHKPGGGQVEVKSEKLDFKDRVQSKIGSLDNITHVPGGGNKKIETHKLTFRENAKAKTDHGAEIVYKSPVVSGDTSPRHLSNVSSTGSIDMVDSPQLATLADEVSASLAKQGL

Series [6] shares this target. The series is described as follows: Inhibition of heparin-induced recombinant full length His-tagged 2N4R tau self-aggregation (unknown origin) expressed in Escherichia coli BL21 (DE3) assessed as reduction in aggregate formation at 10 uM measured after 6 mins by ThT fluorescence assay relative to control. Put shortly:
as §1

A further series deals with SH-SY5Y. The series can be described thus: Cytotoxicity against human SH-SY5Y cells assessed as reduction in cell survival at 30 uM measured after 24 hrs by MTT assay. The format is cell-based. Put shortly: (§2)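 Cells in high-glucose DMEM with 10% FBS, 5% CO₂, 37 °C, seeded 3000–5000/well, exposed to compound 24 h. MTT (0.5 mg/mL) 4 h, formazan dissolved in DMSO, absorbance 570 nm (reference 630 nm). Viability as percent of untreated control; mean ± SD, three independent experiments.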

In the next series the test system is L02. The series can be described thus: Cytotoxicity against human L02 cells assessed as effect on cell viability at <=40 uM measured after 24 hrs by MTT assay. The format is cell-based. The following applies: l02, 24 h. Put shortly:
as §2
(Tetrazolium assays rely on reduction of a dye to a coloured formazan, in cell work by metabolically active cells.)

In series [7] the test system is BV-2. The series is described as follows: Cytotoxicity against mouse BV-2 cells at 20 uM measured after 24 hrs by MTT assay. The series is classed as cell-based. The conditions noted are these: bv-2, 24 h. Put shortly:
as §2

The test system of series [8] is BV-2. The series can be described thus: Antiinflammatory activity in mouse BV-2 cells assessed as inhibition of LPS-induced NO production at 10 uM pretreated with compound for 1 hr followed by LPS stimulation and measured after 18 hrs by Griess assay relative to control. The following applies: time 19 hrs. The format is functional. Put shortly:
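BV2 microglia grown in high-glucose DMEM with 10% FBS, seeded at 3 × 10^4 cells/well, preincubated with compound 1 h, then LPS (final 1 µg/ml) for 18 h. Supernatant mixed with equal volume Griess reagent, 10 min at 25 °C, absorbance 540 nm. Inhibition = (F_L−F_C)/(F_L−F₀) × 100. Mean ± SD, three independent experiments.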
A general note: Nitrite, measured by Griess reagent, commonly stands in for NO production.

Series [9] is described as follows: Acute toxicity in Sprague-Dawley rat model of OA-induced dementia assessed as mortality at 5 to 10 mg/kg, ip administered for 7 days. The series is classed as organism-based. The following applies: in vivo, 168 h, dose 5-10 mg/kg, time 7 day. Put shortly: (§3)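 Adult male SD rats (260-280 g), n = 8 per group. Compound given ip at 5 or 10 mg/kg daily for 7 days in saline with 8% DMSO and 1% Tween-80 cosolvent; controls got vehicle. Okadaic acid (300 ng in 1.5 μL saline) then injected stereotaxically into right dorsal hippocampus under isoflurane, and ip dosing continued 7 more days. Body weight recorded throughout; swimming speed recorded in Morris water maze.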

Series [10] concerns Rattus norvegicus. The series can be described thus: Cognitive enhancing effect in Sprague-Dawley rat model of OA-induced dementia assessed as average escape latency time to hidden platform at 5 to 10 mg/kg, ip administered for 7 days by Morris water maze test (reference value: 12.5 to 37.2 sec). The series is classed as functional. The conditions noted are these: dose 5-10 mg/kg; time 7 day. Put shortly:
(§4)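 Male SD rats (n = 8/group), ip dosing at 5 or 10 mg/kg in saline with 8% DMSO and 1% Tween-80 for 7 days, then OA (300 ng in 1.5 μL saline) microinjected into right dorsal hippocampus. Dosing continued 7 days after OA. Morris water maze: 5 training days recording escape latency, distance and swim speed; day-6 probe trial, platform removed, 60 s search, quadrant time and crossings counted. Two-way ANOVA versus model; SEM.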

Series [11] in a line: Toxicity in Sprague-Dawley rat model of OA-induced dementia assessed as effect on swimming speed at 5 to 10 mg/kg, ip administered for 7 days. The format is organism-based. The following applies: in vivo, 168 h, dose 5-10 mg/kg, time 7 day. Put shortly:
as §3

In series [12] the test system is Rattus norvegicus. The series is described as follows: Cognitive enhancing effect in Sprague-Dawley rat model of OA-induced dementia assessed as increase in time spent in virtual platform quadrant at 10 mg/kg, ip administered for 7 days by Morris water maze test. The format is functional, organism-based. The conditions noted are these: time 7.0 day. Put shortly: as §4

For series [13], the system named is Rattus norvegicus. The series is described as follows: Cognitive enhancing effect in Sprague-Dawley rat model of OA-induced dementia assessed as increase in number of platform crossing at 10 mg/kg, ip administered for 7 days by Morris water maze test. The following applies: time 7.0 day. The format is functional, organism-based. Put shortly:
as §4

The nature of series [14]: Acute toxicity in Sprague-Dawley rat model of OA-induced dementia assessed as effect on body weight at 5 to 10 mg/kg, ip administered for 14 days. The conditions noted are these: in vivo, 336 h.

As usually defined, the inhibition is the drop in the measured response relative to a control, in per cent. Regarding `CC(=O)c1c(O)c(C)c(O)c2c1OC1=Cc3c(c(C)nn3-c3ccc(C(=O)O)cc3)C(=O)[C@@]12C`, the results for the inhibition (in the series listed under Homo sapiens [1]; in series [6]) were 51.7% and 50%, respectively. In addition, the inhibition entry (in the series listed under Homo sapiens [2]; in the series listed under Homo sapiens [3]; in the series listed under Homo sapiens [4]; in series [5]) was “Active” throughout. The Activity result in the series on SH-SY5Y is reported as “Toxic”; in the series on L02, “Non-Toxic”; with BV-2 [7] it was “Non-Toxic”; in [9], “Non-Toxic”; in series [11], “Non-Toxic”; in [14], “Non-Toxic”. Moreover, the inhibition at 10 µM in the series on BV-2 [8] was found to be 41%. Also, the Time with Rattus norvegicus [10] was 18.5 s. Also, the result in the series on Rattus norvegicus [12] and with Rattus norvegicus [13] was Active.

The values above are taken from ChEMBL document CHEMBL4706486, “Usnic acid derivatives as tau-aggregation and neuroinflammation inhibitors” (Eur J Med Chem, 2020).
